Results: ChEMBL document CHEMBL4007441, “Novel Design of Heptad Amphiphiles To Enhance Cell Selectivity, Salt Resistance, Antibiofilm Properties and Their Membrane-Disruptive Mechanism” (J Med Chem, 2017)
Converted amounts (≈) assume the structure as drawn.

Experiments:
Escherichia coli = test: microbe, parasite or virus in culture; conditions: ATCC 25922, 18 h
Pseudomonas aeruginosa [1] = test: Antibacterial activity against Pseudomonas aeruginosa CICC 21625 after 18 hrs by broth microdilution method; assay type: functional
How it was run: (§1)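 Broth microdilution in Mueller-Hinton broth. Exponential-phase bacteria (37 °C, 220 rpm shaking) were diluted to about 1 × 10^6 CFU/mL and mixed 1:1 with two-fold serial peptide dilutions. MIC is the lowest concentration with no visible turbidity after 18 h at 37 °C. Controls were uninoculated MHB and untreated culture. Run at least three times, two replicates each.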

RAW264.7 = test: Cytotoxicity in mouse RAW264.7 cells after 24 hrs by MTT assay; assay type: cell-based; conditions: raw264.7, 24 h
Pseudomonas aeruginosa [2] = test: Antibacterial activity against Pseudomonas aeruginosa ATCC 27853 after 18 hrs by broth microdilution method; assay type: functional
How it was run: as §1

Pseudomonas aeruginosa [3] = test: Antibacterial activity against gentamicin-resistant Pseudomonas aeruginosa 11421 after 18 hrs by broth microdilution method; assay type: functional; conditions: Pseudomonas aeruginosa, 11421, 18 h
How it was run: (§2)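 Broth microdilution in Mueller-Hinton broth. Exponential-phase bacteria (37 °C, 220 rpm shaking) were diluted to about 1 × 10^6 CFU/mL and mixed 1:1 with two-fold serial peptide dilutions. Controls were uninoculated MHB and untreated culture. Run at least three times, two replicates each.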

Pseudomonas aeruginosa [4] = test: Antibacterial activity against Pseudomonas aeruginosa 26305 clinical isolate after 18 hrs by broth microdilution method; assay type: functional
Pseudomonas aeruginosa [5] = test: Antibacterial activity against Pseudomonas aeruginosa 21328 clinical isolate after 18 hrs by broth microdilution method; assay type: functional; conditions: Pseudomonas aeruginosa, 21328, 18 h
Pseudomonas aeruginosa [6] = test: Antibacterial activity against Pseudomonas aeruginosa 25349 clinical isolate after 18 hrs by broth microdilution method; assay type: functional
Staphylococcus aureus = test: Antibacterial activity against Staphylococcus aureus ATCC 29213 after 18 hrs by broth microdilution method; assay type: functional
How it was run: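 Broth microdilution. Exponential-phase bacteria grown in MHB at 37 °C, diluted to about 1 × 10^6 CFU/mL in MHB and mixed 1:1 with two-fold dilutions of peptide. MIC is the lowest concentration with no visible turbidity after 18 h at 37 °C. Controls were uninoculated broth and peptide-free culture. At least three repeats, duplicates each.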

Pseudomonas aeruginosa [7] = test: Antibacterial activity against ciprofloxacin-resistant Pseudomonas aeruginosa 11411 after 18 hrs by broth microdilution method; assay type: functional
How it was run: as §2

Pseudomonas aeruginosa [8] = test: Antibacterial activity against ceftazidime-resistant Pseudomonas aeruginosa 11431 after 18 hrs by broth microdilution method; assay type: functional
How it was run: as §1

Pseudomonas aeruginosa [9] = test: Antibacterial activity against Pseudomonas aeruginosa CICC 21630 after 18 hrs by broth microdilution method; assay type: functional
How it was run: as §1

Pseudomonas aeruginosa [10] = test: Antibacterial activity against Pseudomonas aeruginosa CICC 10419 after 18 hrs by broth microdilution method; assay type: functional
How it was run: as §1

Lipopolysaccharide (LPS) = test: Binding affinity to Pseudomonas aeruginosa ATCC 27853 LPS by SPR spectroscopic analysis
How it was run: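 Biacore SPR. Peptides were amine-coupled to CM5 chips at 20 µg/mL in 10 mM acetate pH 6.0, giving about 1300 RU. LPS at 3.125–12.5 µg/mL in 20 mM Tris/100 mM NaCl pH 7.4 was flowed at 10 µL/min. Surfaces were regenerated with 50 mM NaOH plus 0.05% SDS. Three independent runs.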

Pseudomonas aeruginosa [11] = test: Drug uptake in Pseudomonas aeruginosa ATCC 27853 treated with FITC-labeled compound at MIC after 30 mins by confocal fluorescence microscopy; assay type: ADME; conditions: 0.5 h
How it was run: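 Cells were pelleted at 5,000 g for 5 min, washed three times in PBS, smeared and imaged by confocal microscopy with 488 nm excitation.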

Pseudomonas aeruginosa [12] = test: Antibacterial activity against Pseudomonas aeruginosa ATCC 27853 assessed as induction of outer membrane permeabilization by measuring NPN uptake by spectrofluorophotometric analysis; assay type: functional
How it was run: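 Exponential-phase cells were washed in HEPES pH 7.4 with 5 mM glucose and diluted to about 10^5 CFU/mL. NPN was added at 10 µM final, then peptide at varying concentrations. Fluorescence (ex 350/em 420 nm) was followed to plateau. Values are % NPN uptake relative to polymyxin B at 10 mg/L (100%). Three experiments, duplicates.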

Pseudomonas aeruginosa [13] = test: Antibacterial activity against Pseudomonas aeruginosa ATCC 27853 assessed as induction of membrane integrity disruption at MIC after 15 mins by PI-staining based flow cytometry (reference value: 4.7%)
Pseudomonas aeruginosa [14] = test: Antibacterial activity against Pseudomonas aeruginosa ATCC 27853 assessed as induction of cytoplasmic membrane depolarization after 90 min incubation under dark condition by diSC3-5 dye-based fluorescence analysis; assay type: functional
How it was run: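 Exponential-phase cells were washed three times in 5 mM HEPES (pH 7.4). diSC3-5 (0.4 µM final) and KCl (0.1 M final) were added, then the cells were incubated 90 min at 37 °C in the dark. Peptide at a range of concentrations was added and fluorescence followed at ex 622/em 670 nm. Three independent experiments, duplicates each.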

[15] = Pseudomonas aeruginosa, 26305, 18 h
[16] = Pseudomonas aeruginosa, 25349, 18 h
[17] = Pseudomonas aeruginosa, 11411, 18 h
[18] = Pseudomonas aeruginosa, 11431, 18 h

Compound	MIC (Escherichia coli) [µg/mL]	MIC (Pseudomonas aeruginosa [1]; CICC 21625, 18 h) [µg/mL]	CC10 (RAW264.7) [mg/L]	MIC (Pseudomonas aeruginosa [2]; ATCC 27853, 18 h) [µg/mL]	MIC (Pseudomonas aeruginosa [3]) [µg/mL]	MIC (Pseudomonas aeruginosa [4]; [15]) [µg/mL]	MIC (Pseudomonas aeruginosa [5]) [µg/mL]	MIC (Pseudomonas aeruginosa [6]; [16]) [µg/mL]	MIC (Staphylococcus aureus; ATCC 29213, 18 h) [µg/mL]	MIC (Pseudomonas aeruginosa [7]; [17]) [µg/mL]	MIC (Pseudomonas aeruginosa [8]; [18]) [µg/mL]	MIC (Pseudomonas aeruginosa [9]; CICC 21630, 18 h) [µg/mL]	MIC (Pseudomonas aeruginosa [10]; CICC 10419, 18 h) [µg/mL]	Activity (Pseudomonas aeruginosa [12])	other results
CC(C)(O/N=C(\C(=O)N[C@@H]1C(=O)N2C(C(=O)[O-])=C(C[n+]3ccccc3)CS[C@H]12)c1csc(N)n1)C(=O)O [CEFTAZIDIME]	2 (≈ 3.66 µM)	32 (≈ 58.5 µM)	> 256	2 (≈ 3.66 µM)	32 (≈ 58.5 µM)	128 (≈ 234 µM)	256 (≈ 468 µM)	64 (≈ 117 µM)	16 (≈ 29.3 µM)	32 (≈ 58.5 µM)	256 (≈ 468 µM)	8 (≈ 14.6 µM)	32 (≈ 58.5 µM)		
O=C(O)c1cn(C2CC2)c2cc(N3CCNCC3)c(F)cc2c1=O [CIPROFLOXACIN]				4 (≈ 12.1 µM)	16 (≈ 48.3 µM)				4 (≈ 12.1 µM)			16 (≈ 48.3 µM)			
CC[C@H](C)[C@H](NC(=O)CN)C(=O)NCC(=O)N[C@@H](C)C(=O)N[C@H](C(=O)N[C@@H](CC(C)C)C(=O)N[C@@H](CCCCN)C(=O)N[C@H](C(=O)N[C@@H](CC(C)C)C(=O)N[C@H](C(=O)N[C@H](C(=O)NCC(=O)N[C@@H](CC(C)C)C(=O)N1CCC[C@H]1C(=O)N[C@@H](C)C(=O)N[C@@H](CC(C)C)C(=O)N[C@H](C(=O)N[C@@H](CO)C(=O)N[C@@H](Cc1c[nH]c2ccccc12)C(=O)N[C@H](C(=O)N[C@@H](CCCCN)C(=O)N[C@@H](CCCNC(=N)N)C(=O)N[C@@H](CCCCN)C(=O)N[C@@H](CCCNC(=N)N)C(=O)N[C@@H](CCC(N)=O)C(=O)N[C@@H](CCC(N)=O)C(N)=O)[C@@H](C)CC)[C@@H](C)CC)[C@@H](C)O)[C@@H](C)O)C(C)C)C(C)C [MELITTIN]			0.5 (≈ 0.176 µM)												Activity (Lipopolysaccharide (LPS)): Dose-dependent effect; Drug uptake (Pseudomonas aeruginosa [11]): Active
GENTAMICIN [listing 1 of 2 here]			> 256												
GENTAMICIN [listing 2 of 2 here]															MIC (Pseudomonas aeruginosa [1]): 32 µg/mL; MIC (Pseudomonas aeruginosa [2]): 2 µg/mL; MIC (Pseudomonas aeruginosa [4]): 2 µg/mL; MIC (Pseudomonas aeruginosa [6]): 4 µg/mL; MIC (Staphylococcus aureus): 1 µg/mL; MIC (Pseudomonas aeruginosa [7]): 32 µg/mL; MIC (Pseudomonas aeruginosa [8]): 8 µg/mL; MIC (Pseudomonas aeruginosa [9]): 8 µg/mL; MIC (Pseudomonas aeruginosa [10]): 16 µg/mL
H-ARRARRRWRRRARRA-NH2	64	256	> 256	128	256	256	256	32	64	256	256	256	256	Dose-dependent effect	
H-FRRFRRRWRRRFRRF-NH2	8	256	256	8	256	64	256	8	16	256	16	32	256	Dose-dependent effect	
H-LRRLRRRLRRLRRRWRRRLRRLRRRLRRL-OH	8	8	128	8	16	16	8	8	16	8	8	4	4	Dose-dependent effect	
H-LRRLRRRWLRRLRRR-NH2	> 128	64	> 256	32	256	64	128	32	64	128	64	32	256	Dose-dependent effect	Activity (Pseudomonas aeruginosa [13]): 57%; Activity (Pseudomonas aeruginosa [14]): Dose-dependent effect
H-LRRLRRRWRRRLRRL-NH2	16	16	256	16	32	32	32	8	16	32	16	16	32	Dose-dependent effect	Activity (Pseudomonas aeruginosa [13]): 93%; Activity (Pseudomonas aeruginosa [14]): Dose-dependent effect
H-WRRWRRRWRRRWRRW-NH2	32	256	128	4	256	32	256	32	16	256	8	16	256	Dose-dependent effect	
